ChEMBL document CHEMBL4033676, “Design, synthesis and biological evaluation of 3,4-dihydro-2(1H)-quinoline-O-alkylamine derivatives as new multipotent cholinesterase/monoamine oxidase inhibitors for the treatment of Alzheimer's disease” (Bioorg Med Chem, 2017)
The source made the active and inactive calls. No cut-off for these calls is given here.

Assays:
[1] = biological target: Acetylcholinesterase (Electrophorus electricus) (UniProt O42275); assay: Inhibition of electric eel AChE at 25 uM using acetylthiocholine chloride as substrate after 15 mins by Ellman's method relative to control
Acetylcholinesterase (Electrophorus electricus), sequence (O42275 24-633 limits assumed): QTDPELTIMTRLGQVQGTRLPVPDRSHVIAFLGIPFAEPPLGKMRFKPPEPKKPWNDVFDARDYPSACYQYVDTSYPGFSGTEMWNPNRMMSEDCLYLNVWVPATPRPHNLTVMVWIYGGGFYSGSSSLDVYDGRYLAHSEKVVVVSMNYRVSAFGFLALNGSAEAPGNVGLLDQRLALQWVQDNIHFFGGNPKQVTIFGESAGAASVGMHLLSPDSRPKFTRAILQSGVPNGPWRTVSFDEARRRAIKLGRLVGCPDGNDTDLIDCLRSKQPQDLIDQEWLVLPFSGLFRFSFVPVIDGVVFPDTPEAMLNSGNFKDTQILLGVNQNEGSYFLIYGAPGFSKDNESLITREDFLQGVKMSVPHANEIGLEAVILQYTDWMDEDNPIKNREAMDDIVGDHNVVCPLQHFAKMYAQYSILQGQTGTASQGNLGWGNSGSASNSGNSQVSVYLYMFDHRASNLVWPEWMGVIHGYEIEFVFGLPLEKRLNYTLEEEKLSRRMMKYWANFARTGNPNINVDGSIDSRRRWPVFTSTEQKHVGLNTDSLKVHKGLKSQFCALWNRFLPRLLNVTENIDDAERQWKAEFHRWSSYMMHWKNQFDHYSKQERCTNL

Rattus norvegicus [2] = organism: Rattus norvegicus; assay: Inhibition of rat serum BuChE at 25 uM using butyrylthiocholine chloride as substrate after 15 mins by Ellman's method relative to control
[3] = biological target: T1, Acetylcholinesterase (Rattus norvegicus) (UniProt P37136); conditions: at 25 µM
T1 sequence (whole entry): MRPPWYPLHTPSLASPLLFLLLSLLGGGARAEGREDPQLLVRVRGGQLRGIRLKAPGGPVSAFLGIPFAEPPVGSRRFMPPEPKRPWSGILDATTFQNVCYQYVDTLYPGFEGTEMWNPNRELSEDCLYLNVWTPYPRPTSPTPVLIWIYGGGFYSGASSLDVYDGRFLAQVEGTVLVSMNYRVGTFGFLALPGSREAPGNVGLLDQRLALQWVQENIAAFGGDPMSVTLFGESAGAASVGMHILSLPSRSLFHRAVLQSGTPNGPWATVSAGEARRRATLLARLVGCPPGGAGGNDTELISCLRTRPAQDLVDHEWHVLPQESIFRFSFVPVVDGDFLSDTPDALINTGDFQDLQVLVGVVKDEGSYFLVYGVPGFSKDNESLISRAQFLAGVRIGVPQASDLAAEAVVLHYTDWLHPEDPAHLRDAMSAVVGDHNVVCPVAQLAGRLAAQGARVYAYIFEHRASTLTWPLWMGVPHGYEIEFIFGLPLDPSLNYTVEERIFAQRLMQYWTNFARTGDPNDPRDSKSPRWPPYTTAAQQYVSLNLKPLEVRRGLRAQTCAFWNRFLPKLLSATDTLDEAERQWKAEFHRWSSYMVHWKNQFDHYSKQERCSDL

[4] = biological target: Cholinesterase (Equus caballus) (UniProt P81908); assay: Inhibition of equine serum BuChE at 25 uM using butyrylthiocholine chloride as substrate after 15 mins by Ellman's method relative to control
Cholinesterase (Equus caballus), sequence (P81908 whole entry): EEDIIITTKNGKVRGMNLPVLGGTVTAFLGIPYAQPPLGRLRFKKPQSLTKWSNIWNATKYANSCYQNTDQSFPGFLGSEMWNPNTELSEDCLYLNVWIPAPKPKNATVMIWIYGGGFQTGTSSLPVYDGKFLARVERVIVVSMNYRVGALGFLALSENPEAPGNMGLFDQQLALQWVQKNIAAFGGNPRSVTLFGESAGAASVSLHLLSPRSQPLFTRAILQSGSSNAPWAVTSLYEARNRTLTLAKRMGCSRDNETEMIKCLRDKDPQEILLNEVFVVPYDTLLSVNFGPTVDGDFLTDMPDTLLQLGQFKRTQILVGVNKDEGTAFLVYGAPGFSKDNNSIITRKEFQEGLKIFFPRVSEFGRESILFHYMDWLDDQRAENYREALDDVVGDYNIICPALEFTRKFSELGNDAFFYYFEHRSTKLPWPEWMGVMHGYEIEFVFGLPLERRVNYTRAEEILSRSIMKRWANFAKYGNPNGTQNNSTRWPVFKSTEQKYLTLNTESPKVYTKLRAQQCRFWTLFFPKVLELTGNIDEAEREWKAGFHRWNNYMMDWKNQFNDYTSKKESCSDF

physchem = conditions: PAMPA
[5] = biological target: T2, Amine oxidase [flavin-containing] A (Homo sapiens, UniProt P21397); assay: Inhibition of recombinant human MAO-A expressed in baculovirus infected BTI insect cells using kynuramine as substrate after 30 mins by fluorescence assay
T2 sequence (P21397 whole entry): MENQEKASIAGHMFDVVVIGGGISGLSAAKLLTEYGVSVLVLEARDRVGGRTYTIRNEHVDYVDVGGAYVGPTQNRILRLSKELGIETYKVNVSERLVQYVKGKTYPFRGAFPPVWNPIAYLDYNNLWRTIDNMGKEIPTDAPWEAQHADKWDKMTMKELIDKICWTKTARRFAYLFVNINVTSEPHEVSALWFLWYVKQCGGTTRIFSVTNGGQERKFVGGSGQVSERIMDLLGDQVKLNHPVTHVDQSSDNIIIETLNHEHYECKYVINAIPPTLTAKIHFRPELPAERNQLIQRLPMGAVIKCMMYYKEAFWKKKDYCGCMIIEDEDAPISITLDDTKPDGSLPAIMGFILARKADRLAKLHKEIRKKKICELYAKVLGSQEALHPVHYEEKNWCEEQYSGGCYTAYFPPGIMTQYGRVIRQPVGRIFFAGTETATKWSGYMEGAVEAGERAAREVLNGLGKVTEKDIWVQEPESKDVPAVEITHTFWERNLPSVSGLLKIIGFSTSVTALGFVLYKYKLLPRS

Cholinesterase = Cholinesterase (Equus caballus, UniProt P81908); assay: Inhibition of equine serum BuChE using butyrylthiocholine chloride as substrate after 15 mins by Ellman's method
Cholinesterase, sequence (P81908 whole entry): as the sequence (P81908 whole entry) above
Procedure, shortened: (§1)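 Ellman assay. Equine serum or rat serum BuChE pre-incubated with test compound at various concentrations (DMSO <1%) in 0.1 M phosphate buffer pH 8.0 for 15 min at 37°C. DTNB (0.2%) added, absorbance read at 412 nm. Inhibition % = (1−Ai/Ac)×100. IC50 is the mean of three independent experiments, each run in triplicate.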

Homo sapiens = organism: Homo sapiens; assay: Selectivity index, ratio of IC50 for recombinant human MAO-B to IC50 for recombinant human MAO-A
Acetylcholinesterase [6] = biological target: T3, Acetylcholinesterase (Rattus norvegicus, UniProt P37136)
T3 sequence (P37136 whole entry): T1 sequence (whole entry)

[7] = Inhibition of rat serum BuChE using butyrylthiocholine chloride as substrate after 15 mins by Ellman's method; procedure, shortened: as §1
PC-12 [8] = assay: Cytotoxicity against rat PC12 cells assessed as decrease in cell viability at 100 uM after 24 hrs by MTT assay; type: cell-based; conditions: pc-12, 24 h
Rattus norvegicus [9] = organism: Rattus norvegicus; assay: Selectivity index, ratio of IC50 for rat serum BuChE to IC50 for 5% rat cortex homogenate AChE
[10] = Selectivity index, ratio of IC50 for equine serum BuChE to IC50 for electric eel AChE
PC-12 [11] = assay: Cytotoxicity against rat PC12 cells assessed as decrease in cell viability up to 10 uM after 24 hrs by MTT assay; type: cell-based; conditions: pc-12, 24 h
Acetylcholinesterase [12] = biological target: Acetylcholinesterase (Electrophorus electricus, UniProt O42275); assay: Inhibition of electric eel AChE using acetylthiocholine chloride as substrate after 15 mins by Ellman's method
Acetylcholinesterase (Electrophorus electricus, UniProt O42275), sequence (O42275 whole entry): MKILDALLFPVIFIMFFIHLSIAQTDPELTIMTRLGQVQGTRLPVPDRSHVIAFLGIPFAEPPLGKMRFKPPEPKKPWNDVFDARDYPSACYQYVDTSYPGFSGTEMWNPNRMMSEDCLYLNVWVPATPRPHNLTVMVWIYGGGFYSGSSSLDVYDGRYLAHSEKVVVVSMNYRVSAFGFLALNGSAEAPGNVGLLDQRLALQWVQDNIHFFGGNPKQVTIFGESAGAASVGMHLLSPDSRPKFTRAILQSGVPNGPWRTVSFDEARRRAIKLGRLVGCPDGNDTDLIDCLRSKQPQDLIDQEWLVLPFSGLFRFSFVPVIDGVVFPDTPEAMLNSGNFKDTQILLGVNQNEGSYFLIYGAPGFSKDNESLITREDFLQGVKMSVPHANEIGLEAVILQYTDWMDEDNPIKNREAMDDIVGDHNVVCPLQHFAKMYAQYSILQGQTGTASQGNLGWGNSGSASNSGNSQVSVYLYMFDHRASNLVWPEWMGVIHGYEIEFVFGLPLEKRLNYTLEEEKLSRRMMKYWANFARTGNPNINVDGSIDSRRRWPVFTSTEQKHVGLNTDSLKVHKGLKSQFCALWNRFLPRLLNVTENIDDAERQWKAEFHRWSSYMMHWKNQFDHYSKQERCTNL

[13] = biological target: T4, Amine oxidase [flavin-containing] B (Homo sapiens, UniProt P27338); assay: biochemical; type: cell-based
T4 sequence (P27338 whole entry): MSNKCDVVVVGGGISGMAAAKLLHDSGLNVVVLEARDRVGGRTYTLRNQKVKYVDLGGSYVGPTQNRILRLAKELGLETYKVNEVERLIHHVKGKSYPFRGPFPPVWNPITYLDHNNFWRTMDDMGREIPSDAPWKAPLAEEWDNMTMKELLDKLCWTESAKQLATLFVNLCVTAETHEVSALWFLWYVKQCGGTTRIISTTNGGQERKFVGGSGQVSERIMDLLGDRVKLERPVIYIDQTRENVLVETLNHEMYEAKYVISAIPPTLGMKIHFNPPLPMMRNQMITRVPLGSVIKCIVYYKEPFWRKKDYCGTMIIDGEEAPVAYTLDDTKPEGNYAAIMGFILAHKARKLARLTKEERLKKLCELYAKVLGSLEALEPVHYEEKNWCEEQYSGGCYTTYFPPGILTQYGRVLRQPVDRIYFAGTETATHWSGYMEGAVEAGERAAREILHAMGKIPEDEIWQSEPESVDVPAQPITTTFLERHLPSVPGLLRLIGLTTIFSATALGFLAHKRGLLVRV

[14] = biological target: Acetylcholinesterase (Electrophorus electricus) (UniProt O42275); assay: Mixed type inhibition of electric eel AChE using acetylthiocholine iodide as substrate up to 1 uM preincubated for 15 mins followed by substrate addition by Lineweaver-Burk plot analysis
Procedure, shortened: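 Purified Electrophorus electricus AChE (0.5 units/mL) in 0.1 M phosphate buffer pH 8.0 with 0.2% DTNB. Three inhibitor concentrations pre-incubated with enzyme for 15 min at 37°C, then acetylthiocholine iodide added at varying concentrations. Hydrolysis followed at 412 nm; no-inhibitor controls run in parallel. Weighted least-squares double-reciprocal analysis; Ki taken from the x-intercept of a secondary slope replot.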

SMILES	Papp at 18 h, 100 ug/ml (physchem)	IC50 [5]	IC50 (Cholinesterase)	Ratio IC50 (Homo sapiens)	IC50 (Acetylcholinesterase [6])	IC50 [7]	Ratio IC50 (Rattus norvegicus [9])	Ratio IC50 [10]	IC50 (Acetylcholinesterase [12])	IC50 [13]	further results
O=C1CCc2ccc(O)cc2N1											inhibition [1]: < 5%; inhibition (Rattus norvegicus [2]): < 5%; inhibition [3]: < 5%; inhibition [4]: < 5%
O=C1CCc2ccc(OCCCCCCN3CCC(Cc4ccccc4)CC3)cc2N1	25.6 ×10⁻⁶ cm/s	0.3 µM	2.3 µM	4.7	1.9 µM	3.6 µM	1.9	4.1	0.56 µM	1.4 µM	Activity (PC-12 [8]): 87.3%; Activity (PC-12 [11]): Non-Toxic; inhibition [14]: Active
Cn1c(=O)c2c(ncn2C)n(C)c1=O [CAFFEINE]	1.28 to 1.3 ×10⁻⁶ cm/s										
CCn1cc(C(=O)O)c(=O)c2cc(F)c(N3CCNCC3)nc21 [ENOXACIN]	0.47 to 0.9 ×10⁻⁶ cm/s										
CN1C(C(=O)Nc2ccccn2)=C(O)c2ccccc2S1(=O)=O [PIROXICAM]	0.72 to 2.5 ×10⁻⁶ cm/s										
Cn1c(=O)c2[nH]cnc2n(C)c1=O.O [THEOPHYLLINE]	0.1 to 0.12 ×10⁻⁶ cm/s										
CCn1cc(C(=O)O)c(=O)c2cc(F)c(N3CCNCC3)cc21 [NORFLOXACIN]	0.1 to 0.42 ×10⁻⁶ cm/s										
Clc1cccc(Cl)c1N=C1NCCN1 [CLONIDINE]	5.1 to 5.3 ×10⁻⁶ cm/s										
O=C1CCc2ccc(OCCCCCCN3CCc4ccccc4C3)cc2N1		3.4 µM	1.2 µM	1.3	10.8 µM	11.7 µM	1.1	0.1	8.2 µM	4.4 µM	
CCN(CC)CCCCOc1ccc2c(c1)NC(=O)CC2		7.7 µM	7.7 µM	0.5	14.5 µM	9.5 µM	0.7	1.5	5.1 µM	4 µM	
O=C1CCc2ccc(OCCCCCN3CCc4ccccc4C3)cc2N1		4.6 µM	0.9 µM	1.3	7.8 µM	11.2 µM	1.4	0.1	9.1 µM	5.9 µM	
O=C1CCc2ccc(OCCCCN3CCN(c4ccccn4)CC3)cc2N1		6.9 µM	8.4 µM	1.5	21 µM	40 µM	1.9	0.6	13.8 µM	10.1 µM	
C#CCN(CCCOc1ccc2c(c1)NC(=O)CC2)Cc1ccccc1		9 µM	29.5 µM	0.8	26 µM	30.3 µM	1.2	1.3	23.5 µM	7.3 µM	
O=C1CCc2ccc(OCCCN3CCC(N4CCCC4)CC3)cc2N1		9.6 µM	39.6 µM	2	16 µM	21.5 µM	1.3	6.9	5.8 µM	19.2 µM	
O=C1CCc2ccc(OCCCCCCN3CCN(Cc4ccccc4)CC3)cc2N1		5.7 µM	6.6 µM	0.7	17.9 µM	24 µM	1.3	0.5	12.9 µM	4.3 µM	
CC(C)N1CCN(CCCOc2ccc3c(c2)NC(=O)CC3)CC1		9.4 µM	20 µM	2.8	14 µM	10.2 µM	0.7	3.3	6.2 µM	26.1 µM	
